From ChEMBL document CHEMBL1141861, “Synthesis and in vitro anti-hepatitis B and C virus activities of ring-expanded ('fat') nucleobase analogues containing the imidazo[4,5-e][1,3]diazepine-4,8-dione ring system” (Bioorg Med Chem Lett, 2005)

Columns and labels:
Huh-7 [1] = assay: Cytotoxicity against Huh7ET cell line containg HCV replicon at 10 uM assessed by measuring the beta-actin RNA level relative to control; format: functional, Homo sapiens
Outline: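 Huh7 ET HCV replicon (luciferase reporter) cells treated at 10 µM in the same primary screen. Cellular β-actin RNA level is used to compute cytotoxicity, expressed as % of control.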

Huh-7 [2] = assay: Selectivity index (toxicity/antiviral activity); format: functional
Outline: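 Huh7 ET HCV luciferase replicon cells, single 10 µM primary screen. Index is the ratio of β-actin RNA level (% control) to replicon-derived luciferase activity (% control).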

Hepatitis C virus = assay: Antiviral activity against HCV in Huh7 ETcell line at 10 uM assessed by measuring HCV-RNA-derived LUC activity relative to control; format: functional, Hepacivirus hominis
Outline: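 Primary single-concentration screen (10 µM) in Huh7 ET cells carrying an HCV RNA replicon with a stable luciferase reporter. Replicon-derived luciferase activity serves as an indirect measure of HCV RNA and is expressed as % of control.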

HepG2 [3] = assay: Selectivity index (CC50/EC50) for inhibition of HBV replicative intermediate synthesis in human hepatoblastoma 2.2.15 cells; format: functional
Outline: (§1)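 2.2.15 cells were dosed daily for nine days. CC50 is the neutral red uptake concentration causing a twofold reduction versus untreated cultures. EC50 is from blot hybridization of intracellular replicative intermediates or extracellular virion DNA, by linear regression. Index = CC50/EC50.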

Hepatitis B virus [4] = assay: Inhibition of synthesis of extracellular virion DNA release in cultured human hepatoblastoma 2.2.15 cells; format: functional, organism-based; details: HepG2 2.2.15
Outline: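 Confluent 2.2.15 cells were dosed daily for nine days. Culture medium was collected daily, and extracellular virion HBV DNA was assayed on days 0, 3, 6 and 9 by blot hybridization using ³²P-labelled HBV-specific probes. EC50 and EC90 (50%/90% inhibition) came from linear regression on all treated cultures, with SD taken from the regression standard error.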

Hepatitis B virus [5] = assay: Inhibition of synthesis of intracellular HBV DNA replicative intermediates in cultured human hepatoblastoma 2.2.15 cells; format: functional, organism-based; details: HepG2 2.2.15
Outline: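 2.2.15 cells were dosed daily for nine days and lysed 24 h after day 9. Intracellular HBV DNA replicative intermediates were measured by Southern/dot blot hybridization with ³²P-labelled HBV probes. EC50 and EC90 came from linear regression on combined treated-culture data, with SD from the regression standard error.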

HepG2 [6] = assay: Cytotoxicity against human hepatoblastoma 2.2.15 cells; format: functional
Outline: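 Confluent HBV-producing 2.2.15 cells received compound daily for nine days. Cytotoxicity was read by neutral red dye uptake. CC50 is the concentration giving a twofold drop in uptake from the mean of untreated cultures.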

HepG2 [7] = assay: Selectivity index (CC50/EC50) for inhibition of HBV virion DNA synthesis in human hepatoblastoma 2.2.15 cells; format: functional; outline: as §1

Structure (SMILES) | Activity (Huh-7 [1]) [%] | Selectivity index (Huh-7 [2]) | Activity (Hepatitis C virus) [%] | Selectivity index (HepG2 [3]) | EC50 (Hepatitis B virus [4]) [nM] | EC90 (Hepatitis B virus [4]) [µM] | EC50 (Hepatitis B virus [5]) [µM] | EC90 (Hepatitis B virus [5]) [µM] | CC50 (HepG2 [6]) [mM] | Selectivity index (HepG2 [7])
CCCCCCCCCCCCNc1nc(=O)c2c(nc(Br)n2Cc2ccc(OC)cc2)c(=O)[nH]1 | 47 | 1 | 47 |  |  |  |  |  |  | 
CCNc1nc(=O)c2c(nc(Br)n2Cc2ccc(OC)cc2)c(=O)[nH]1 | 65 | 1.912 | 34 |  |  |  |  |  |  | 
CCCCCCCCNc1nc(=O)c2c(nc(Br)n2COCc2ccccc2)c(=O)[nH]1 | 61 | 2.1 | 29 |  |  |  |  |  |  | 
CNc1nc(=O)c2c(nc(Br)n2Cc2ccc(OC)cc2)c(=O)[nH]1 | 48 | 1.453 | 33 |  |  |  |  |  |  | 
CCCCCCCCCCCCCCCCNc1nc(=O)c2c(nc(Br)n2Cc2ccc(OC)cc2)c(=O)[nH]1 | 3 | 0.043 | 70 |  |  |  |  |  |  | 
CCCCCCCCNc1nc(=O)c2c(nc(Br)n2Cc2ccc(OC)cc2)c(=O)[nH]1 | 69 | 2.155 | 32 |  |  |  |  |  |  | 
CCCCCCCCCCNc1nc(=O)c2c(nc(Br)n2Cc2ccc(OC)cc2)c(=O)[nH]1 | 32 | 0.604 | 53 |  |  |  |  |  |  | 
CCCCCCCCNc1nc(=O)c2c(nc(Br)n2Cc2ccccc2)c(=O)[nH]1 | 83 | 1.06 | 78 | 34 | 1700 | 6.9 | 8.4 | 28 | 0.286 | 168
COc1ccc(Cn2c(Br)nc3c(=O)nc(N)[nH]c(=O)c32)cc1 | 89 | 1.435 | 62 |  |  |  |  |  |  | 
CCCCCCCCCCCCCCNc1nc(=O)c2c(nc(Br)n2Cc2ccc(OC)cc2)c(=O)[nH]1 | 34 | 0.532 | 64 |  |  |  |  |  |  | 
COc1ccc(Cn2c(Br)nc3c(=O)nc(NCc4ccccc4)[nH]c(=O)c32)cc1 | 69 | 1.255 | 55 |  |  |  |  |  |  | 
Nc1ccn([C@@H]2CS[C@H](CO)O2)c(=O)n1 [LAMIVUDINE] |  |  |  | 8602 |  | 0.151 | 0.251 | 0.648 | 2.16 | 44979
NC(=O)c1ncn([C@@H]2O[C@H](CO)[C@@H](O)[C@H]2O)n1 [RIBAVIRIN] | 12 | 0.42 | 89 |  |  |  |  |  |  | 
